The target of data set [1] is Metabotropic glutamate receptor 7 (Rattus norvegicus) (UniProt P35400). Description: Allosteric modulation of rat mGlu7 receptor expressed in HEK cells co-expressing GIRK1/2 assessed as change in glutamate-induced thallium flux preincubated for 2.5 mins followed by glutamate addition by FluoZin-2-AM dye based fluorescence assay. The format is cell-based.
Data set [2] is described as follows: Volume of distribution at steady state in rat administered as iv cassette dose. The settings on record: in vivo, read-out: Vdss. Type of data set: ADME, organism-based. The method, boiled down: (§1)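 IV cassette in male Sprague-Dawley rats (~300 g, n = 1 per experiment), cannulated in carotid artery and jugular vein and acclimated about one week. Plasma clearance, Vss, t1/2 and MRT were derived.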

For data set [3], the system named is P-gp. Description: Permeability from basolateral to apical side in MDCK cells harboring P-gp. The format is ADME, cell-based, Canis lupus familiaris. The settings on record: dog, MDCK-MDR1; read-out: permeability.
Data set [4] concerns the target Metabotropic glutamate receptor 8 (Rattus norvegicus) (UniProt P70579). Nature of the data set: Allosteric modulation of rat mGlu8 receptor expressed in HEK cells co-expressing GIRK1/2 assessed as change in glutamate-induced thallium flux preincubated for 2.5 mins followed by glutamate addition by FluoZin-2-AM dye based fluorescence assay. The format is cell-based. The procedure, abridged: (§2)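 HEK cells expressing GIRK1/2 plus rat mGlu2, mGlu3, mGlu7 or mGlu8, plated at 15,000 cells/well. Thallium flux was read with a double addition: 10 μM compound, then 2.5 min later a full agonist concentration-response. The agonist was glutamate, or L-AP4 for mGlu7. A left shift of more than 2-fold counted as potentiation. A right shift of more than 2-fold, or a ≥75% drop in maximum response, counted as antagonism.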

For data set [5], the target named is Metabotropic glutamate receptor 5 (Rattus norvegicus) (UniProt P31424). Description: Allosteric modulation of rat mGlu5 receptor assessed as change in glutamate-induced calcium mobilization at 10 uM preincubated for 2.5 mins followed by glutamate addition by Fluo-4-AM dye based fluorescence assay. Type of data set: functional. The method, boiled down: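 Human mGlu1 and rat mGlu5 tested by calcium mobilization with a double addition. 10 μM compound was added, then 2.5 min later a full glutamate concentration range. A left shift of more than 2-fold was scored as potentiation. A right shift of more than 2-fold, or a depression of the maximum response by at least 75%, was scored as antagonism.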
A general note: A change in cytosolic calcium serves as a functional read-out for many receptors and channels.

Data set [6] is described as follows: MRT in rat administered as iv cassette dose. The note with it: in vivo. The format is ADME, organism-based. The method, boiled down:
as §1

Data set [7] relates to P-gp. Description: Efflux ratio of permeability in MDCK cells harboring P-gp. Type of data set: ADME, cell-based, Canis lupus familiaris. The note with it: dog, MDCK-MDR1.
A further data set deals with Cytochrome P450 3A4 (Homo sapiens, UniProt P08684). Nature of the data set: Inhibition of CYP3A4 in human liver microsomes using midazolam as substrate preincubated for 15 mins followed by substrate addition and measured after 8 mins by LC-MS/MS analysis. Type of data set: ADME. Background: Liver microsomes are vesicles of endoplasmic reticulum, rich in cytochrome P450 enzymes.

A short description of data set [8]: Brain to plasma partition coefficient, Kp of the compound in Sprague-Dawley rat model of haloperidol-induced catalepsy at 10 mg/kg, po. The note with it: brain and plasma. The format is ADME, organism-based. The procedure, abridged:
(§3)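 Male Sprague-Dawley rats given haloperidol 0.75 mg/kg i.p., then returned to cages for 60 min. Compound 10 mg/kg was dosed orally 30 min before catalepsy testing. Plasma, brain and CSF were then assayed, and free levels reported.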

The next data set deals with Cytochrome P450 2C9 (Homo sapiens, UniProt P11712). Description: Inhibition of CYP2C9 in human liver microsomes using diclofenac as substrate preincubated for 15 mins followed by substrate addition and measured after 8 mins by LC-MS/MS analysis. The format is ADME.
Data set [9] has as its target Metabotropic glutamate receptor 3 (Rattus norvegicus) (UniProt P31422). Nature of the data set: Allosteric modulation of rat mGlu3 receptor expressed in HEK cells co-expressing GIRK1/2 assessed as change in glutamate-induced thallium flux preincubated for 2.5 mins followed by glutamate addition by FluoZin-2-AM dye based fluorescence assay. The format is cell-based. The method, boiled down: as §2

Another data set deals with Cytochrome P450 2D6 (Homo sapiens, UniProt P10635). Nature of the data set: Inhibition of CYP2D6 in human liver microsomes using dextromethorphan as substrate preincubated for 15 mins followed by substrate addition and measured after 8 mins by LC-MS/MS analysis. The format is ADME.
Data set [10] concerns the target Metabotropic glutamate receptor 2 (Rattus norvegicus) (UniProt P31421). Nature of the data set: Allosteric modulation of rat mGlu2 receptor expressed in HEK cells co-expressing GIRK1/2 assessed as change in glutamate-induced thallium flux preincubated for 2.5 mins followed by glutamate addition by FluoZin-2-AM dye based fluorescence assay. Type of data set: cell-based. The procedure, abridged:
as §2

In data set [11] the test system is P-gp. Description: Permeability from apical to basolateral side in MDCK cells harboring P-gp. Type of data set: ADME, cell-based, Canis lupus familiaris. The settings on record: dog, MDCK-MDR1; read-out: permeability.
A short description of data set [12]: Cmax in rat at 15 mg/kg, po qd for 4 days measured on day 1 post dose. The settings on record: in vivo.
The target in data set [13] is T1, AhR (read out as CYP1A2 induction) (Homo sapiens, UniProt P35869).
T1 sequence (P35869 whole entry): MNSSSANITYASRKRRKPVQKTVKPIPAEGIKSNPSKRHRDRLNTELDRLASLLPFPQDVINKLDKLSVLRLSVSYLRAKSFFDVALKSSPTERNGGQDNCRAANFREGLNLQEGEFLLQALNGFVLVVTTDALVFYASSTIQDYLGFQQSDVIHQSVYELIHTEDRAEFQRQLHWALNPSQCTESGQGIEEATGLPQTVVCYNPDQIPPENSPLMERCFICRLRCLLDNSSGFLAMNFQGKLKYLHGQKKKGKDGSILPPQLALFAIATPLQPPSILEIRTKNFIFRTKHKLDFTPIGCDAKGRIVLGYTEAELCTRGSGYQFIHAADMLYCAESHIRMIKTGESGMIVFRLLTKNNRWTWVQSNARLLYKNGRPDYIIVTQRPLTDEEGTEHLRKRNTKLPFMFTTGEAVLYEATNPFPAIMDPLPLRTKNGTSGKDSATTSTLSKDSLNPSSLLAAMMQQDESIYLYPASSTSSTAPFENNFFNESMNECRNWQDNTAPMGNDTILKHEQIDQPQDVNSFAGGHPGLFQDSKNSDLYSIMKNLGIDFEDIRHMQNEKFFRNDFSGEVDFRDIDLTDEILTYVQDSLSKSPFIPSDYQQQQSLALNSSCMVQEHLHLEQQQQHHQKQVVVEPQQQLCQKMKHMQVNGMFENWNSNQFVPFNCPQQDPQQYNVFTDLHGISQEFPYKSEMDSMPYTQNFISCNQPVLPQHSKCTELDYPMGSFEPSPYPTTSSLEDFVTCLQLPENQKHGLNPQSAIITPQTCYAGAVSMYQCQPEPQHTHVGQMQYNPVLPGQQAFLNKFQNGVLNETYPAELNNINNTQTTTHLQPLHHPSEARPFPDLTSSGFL
Description: Activation of AhR (unknown origin) assessed as CYP1A2 induction relative to control. Type of data set: ADME. The note with it: read-out: FC.

Data set [14] in a line: Unbound plasma concentration in Sprague-Dawley rat model of haloperidol-induced catalepsy at 10 mg/kg, po. The note with it: in vivo. The format is ADME, organism-based. The procedure, abridged: as §3
Data set [15] in a line: Cmax in rat at 15 mg/kg, po qd for 4 days measured on day 4 post dose. The note with it: in vivo.
A short description of data set [16]: Unbound drug level in brain of Sprague-Dawley rat model of haloperidol-induced catalepsy at 10 mg/kg, po. Type of data set: ADME, organism-based. The note with it: in vivo. The method, boiled down:
as §3

Data set [17] is described as follows: AUC in rat at 15 mg/kg, po qd for 4 days measured on day 1 post dose. The settings on record: in vivo.
A short description of data set [18]: AUC in rat at 15 mg/kg, po qd for 4 days measured on day 4 post dose. The settings on record: in vivo.

pIC50: −log10 of the molar value. The source made the active and inactive calls. The calls are words filed in the database; no cut-off is given here.

The term MRT denotes a mean duration of stay, worked out from the concentration-time curve. Broadly, the efflux ratio is a quotient of directional permeabilities that is used to spot active efflux. The term pIC50 denotes the IC50 on a negative log10 scale, so that one unit is a factor of ten. Usually Kp stands for the ratio of the level in a tissue or fluid to that in plasma or blood. As usually defined, the Cmax is the maximum level reached in the sampled fluid or tissue. A word on the AUC: it is concentration integrated over time.

Metabotropic glutamate receptor 2 (Rattus norvegicus), sequence (P31421 19-872 limits assumed): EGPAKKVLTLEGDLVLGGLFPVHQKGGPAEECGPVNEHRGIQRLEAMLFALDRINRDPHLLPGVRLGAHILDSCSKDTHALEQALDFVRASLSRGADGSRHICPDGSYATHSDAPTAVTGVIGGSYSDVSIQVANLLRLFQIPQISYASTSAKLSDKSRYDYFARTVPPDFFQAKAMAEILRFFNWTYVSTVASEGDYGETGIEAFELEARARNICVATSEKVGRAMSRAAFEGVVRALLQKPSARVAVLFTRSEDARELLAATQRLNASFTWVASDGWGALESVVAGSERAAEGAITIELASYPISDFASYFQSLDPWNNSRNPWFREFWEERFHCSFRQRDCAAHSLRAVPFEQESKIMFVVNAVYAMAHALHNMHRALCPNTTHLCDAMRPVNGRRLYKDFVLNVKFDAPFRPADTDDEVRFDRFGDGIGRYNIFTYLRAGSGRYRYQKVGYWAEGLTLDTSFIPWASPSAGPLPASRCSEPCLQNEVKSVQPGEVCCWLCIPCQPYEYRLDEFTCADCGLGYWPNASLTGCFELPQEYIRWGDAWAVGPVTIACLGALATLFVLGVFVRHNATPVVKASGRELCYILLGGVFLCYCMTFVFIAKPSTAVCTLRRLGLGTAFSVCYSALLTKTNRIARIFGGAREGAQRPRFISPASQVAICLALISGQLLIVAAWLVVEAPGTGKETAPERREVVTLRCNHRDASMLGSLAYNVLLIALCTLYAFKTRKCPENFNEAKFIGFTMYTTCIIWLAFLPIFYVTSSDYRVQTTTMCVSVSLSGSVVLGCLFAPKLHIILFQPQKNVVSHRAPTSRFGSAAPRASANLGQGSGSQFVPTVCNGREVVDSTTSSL
Metabotropic glutamate receptor 7 (Rattus norvegicus), sequence (P35400 whole entry): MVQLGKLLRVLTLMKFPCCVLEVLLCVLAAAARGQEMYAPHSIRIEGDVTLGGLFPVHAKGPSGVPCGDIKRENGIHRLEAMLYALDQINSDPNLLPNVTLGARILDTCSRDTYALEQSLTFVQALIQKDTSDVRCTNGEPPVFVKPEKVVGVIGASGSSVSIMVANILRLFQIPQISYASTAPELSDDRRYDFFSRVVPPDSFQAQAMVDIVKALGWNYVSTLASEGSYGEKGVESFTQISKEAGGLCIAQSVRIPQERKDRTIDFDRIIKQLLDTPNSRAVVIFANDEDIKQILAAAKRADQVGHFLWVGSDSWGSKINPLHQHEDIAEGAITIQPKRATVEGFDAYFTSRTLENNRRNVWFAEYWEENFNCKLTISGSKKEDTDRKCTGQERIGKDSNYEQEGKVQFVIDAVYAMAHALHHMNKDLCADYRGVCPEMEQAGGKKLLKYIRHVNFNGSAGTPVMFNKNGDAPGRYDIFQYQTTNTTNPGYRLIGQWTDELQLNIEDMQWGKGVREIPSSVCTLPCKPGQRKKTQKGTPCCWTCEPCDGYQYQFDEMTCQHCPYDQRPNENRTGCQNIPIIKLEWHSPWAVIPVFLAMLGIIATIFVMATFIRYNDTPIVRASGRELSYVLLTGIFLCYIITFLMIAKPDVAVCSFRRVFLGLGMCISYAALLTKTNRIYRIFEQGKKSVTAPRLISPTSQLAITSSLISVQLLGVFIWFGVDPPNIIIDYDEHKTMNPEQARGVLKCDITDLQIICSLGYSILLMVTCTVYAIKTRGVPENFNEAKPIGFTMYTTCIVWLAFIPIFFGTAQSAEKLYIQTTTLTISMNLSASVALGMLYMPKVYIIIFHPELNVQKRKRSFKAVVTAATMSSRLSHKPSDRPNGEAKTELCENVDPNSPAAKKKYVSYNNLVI
Cytochrome P450 3A4, sequence (P08684 whole entry): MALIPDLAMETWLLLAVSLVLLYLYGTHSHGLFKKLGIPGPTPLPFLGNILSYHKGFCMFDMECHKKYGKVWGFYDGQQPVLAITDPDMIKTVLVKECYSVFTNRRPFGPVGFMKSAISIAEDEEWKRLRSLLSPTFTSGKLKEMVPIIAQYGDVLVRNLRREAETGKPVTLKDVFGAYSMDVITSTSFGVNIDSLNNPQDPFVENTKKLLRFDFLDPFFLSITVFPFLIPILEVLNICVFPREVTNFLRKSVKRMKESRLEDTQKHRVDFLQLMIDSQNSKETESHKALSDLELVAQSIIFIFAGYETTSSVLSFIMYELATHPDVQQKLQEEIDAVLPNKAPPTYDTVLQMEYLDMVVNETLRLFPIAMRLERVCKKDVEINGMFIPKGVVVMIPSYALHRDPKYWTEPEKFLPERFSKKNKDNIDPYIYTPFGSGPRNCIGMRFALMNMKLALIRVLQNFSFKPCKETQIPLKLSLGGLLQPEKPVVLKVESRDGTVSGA
Cytochrome P450 2D6, sequence (P10635 whole entry): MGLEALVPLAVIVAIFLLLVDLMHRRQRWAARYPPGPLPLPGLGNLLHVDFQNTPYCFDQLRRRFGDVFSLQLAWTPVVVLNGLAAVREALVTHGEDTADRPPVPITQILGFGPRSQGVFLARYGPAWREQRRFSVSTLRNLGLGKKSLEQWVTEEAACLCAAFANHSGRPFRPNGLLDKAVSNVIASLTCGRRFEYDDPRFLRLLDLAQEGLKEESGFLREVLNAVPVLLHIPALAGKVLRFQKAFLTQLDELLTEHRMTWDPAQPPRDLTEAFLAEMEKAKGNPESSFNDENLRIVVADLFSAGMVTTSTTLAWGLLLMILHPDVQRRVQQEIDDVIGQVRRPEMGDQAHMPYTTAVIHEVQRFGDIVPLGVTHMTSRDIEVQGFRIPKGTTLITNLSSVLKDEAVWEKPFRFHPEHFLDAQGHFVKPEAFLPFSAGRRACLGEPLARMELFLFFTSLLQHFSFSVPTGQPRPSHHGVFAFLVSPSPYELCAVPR
Cytochrome P450 2C9, sequence (P11712 whole entry): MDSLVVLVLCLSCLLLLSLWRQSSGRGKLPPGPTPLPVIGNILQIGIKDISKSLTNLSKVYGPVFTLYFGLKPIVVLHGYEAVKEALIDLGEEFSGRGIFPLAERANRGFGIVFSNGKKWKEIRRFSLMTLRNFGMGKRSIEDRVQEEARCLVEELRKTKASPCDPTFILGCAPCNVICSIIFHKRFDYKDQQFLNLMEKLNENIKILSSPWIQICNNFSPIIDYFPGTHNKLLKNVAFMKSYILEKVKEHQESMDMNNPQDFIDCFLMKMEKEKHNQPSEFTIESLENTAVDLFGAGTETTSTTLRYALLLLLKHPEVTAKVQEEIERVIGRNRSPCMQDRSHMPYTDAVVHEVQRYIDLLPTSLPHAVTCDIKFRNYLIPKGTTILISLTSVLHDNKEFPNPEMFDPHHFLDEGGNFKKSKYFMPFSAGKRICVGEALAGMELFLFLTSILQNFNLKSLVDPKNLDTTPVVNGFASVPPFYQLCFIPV
Metabotropic glutamate receptor 3 (Rattus norvegicus), sequence (P31422 23-879 limits assumed): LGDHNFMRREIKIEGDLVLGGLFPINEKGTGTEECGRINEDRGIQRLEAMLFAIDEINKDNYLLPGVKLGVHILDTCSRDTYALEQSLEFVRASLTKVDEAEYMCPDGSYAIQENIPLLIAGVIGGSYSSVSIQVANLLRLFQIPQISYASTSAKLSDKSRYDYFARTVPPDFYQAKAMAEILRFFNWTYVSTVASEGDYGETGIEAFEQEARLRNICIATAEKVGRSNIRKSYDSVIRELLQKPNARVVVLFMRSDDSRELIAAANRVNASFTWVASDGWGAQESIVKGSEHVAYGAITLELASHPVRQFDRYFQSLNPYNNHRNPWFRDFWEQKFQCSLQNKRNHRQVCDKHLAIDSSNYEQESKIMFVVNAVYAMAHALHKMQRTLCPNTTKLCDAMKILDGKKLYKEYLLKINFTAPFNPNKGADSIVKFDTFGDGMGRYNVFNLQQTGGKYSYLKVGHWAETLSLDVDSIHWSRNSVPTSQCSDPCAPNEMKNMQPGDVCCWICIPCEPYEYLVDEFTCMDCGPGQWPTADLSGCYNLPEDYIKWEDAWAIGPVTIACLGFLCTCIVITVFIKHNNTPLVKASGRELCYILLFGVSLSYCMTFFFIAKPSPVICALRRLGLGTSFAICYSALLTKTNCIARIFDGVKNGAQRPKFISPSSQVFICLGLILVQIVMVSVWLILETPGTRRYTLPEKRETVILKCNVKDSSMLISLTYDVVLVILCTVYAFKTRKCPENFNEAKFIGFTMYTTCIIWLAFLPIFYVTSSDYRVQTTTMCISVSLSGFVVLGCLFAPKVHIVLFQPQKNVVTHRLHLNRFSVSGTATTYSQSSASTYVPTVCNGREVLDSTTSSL
Metabotropic glutamate receptor 8 (Rattus norvegicus), sequence (P70579 whole entry): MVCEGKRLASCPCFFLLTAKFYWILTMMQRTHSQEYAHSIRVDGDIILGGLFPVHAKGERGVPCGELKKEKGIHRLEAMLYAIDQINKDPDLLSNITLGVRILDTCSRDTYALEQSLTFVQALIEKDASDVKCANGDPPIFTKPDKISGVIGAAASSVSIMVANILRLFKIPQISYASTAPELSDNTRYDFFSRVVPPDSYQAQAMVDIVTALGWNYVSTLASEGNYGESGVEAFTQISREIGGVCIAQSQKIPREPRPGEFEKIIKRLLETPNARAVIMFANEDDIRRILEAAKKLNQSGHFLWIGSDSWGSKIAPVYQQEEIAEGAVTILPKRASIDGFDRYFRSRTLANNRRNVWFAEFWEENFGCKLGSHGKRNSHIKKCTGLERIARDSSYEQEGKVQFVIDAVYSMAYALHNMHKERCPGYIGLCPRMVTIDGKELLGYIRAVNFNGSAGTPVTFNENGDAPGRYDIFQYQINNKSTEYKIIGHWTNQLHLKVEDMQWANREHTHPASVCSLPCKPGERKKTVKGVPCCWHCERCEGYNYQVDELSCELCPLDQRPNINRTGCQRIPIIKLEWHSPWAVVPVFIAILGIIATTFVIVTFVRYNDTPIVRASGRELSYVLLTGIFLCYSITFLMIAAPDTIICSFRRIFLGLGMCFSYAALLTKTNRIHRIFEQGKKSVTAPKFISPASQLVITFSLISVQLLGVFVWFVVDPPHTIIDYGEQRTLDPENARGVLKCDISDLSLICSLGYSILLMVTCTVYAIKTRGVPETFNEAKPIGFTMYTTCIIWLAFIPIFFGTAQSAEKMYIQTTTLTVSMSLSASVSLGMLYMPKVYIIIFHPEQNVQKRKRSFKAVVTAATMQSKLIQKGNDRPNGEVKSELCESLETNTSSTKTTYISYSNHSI

`O=C(NC1CC(F)(F)C1)c1nsc2cc(Nc3n[nH]c4cccnc34)ccc12`: the result in [1], in [4], in data set [5], in data set [9] and in data set [10] was inactive. The Vd in data set [2] stood at 1.6 L/kg. For the same compound, the Papp B→A in the data set with P-gp [3] worked out at 5.4 ×10⁻⁶ cm/s. Further, the MRT in data set [6] was 8.5 h. Also, the efflux ratio in the data set with P-gp [7] was found to be 1.9. Moreover, the pIC50 against Cytochrome P450 3A4, against Cytochrome P450 2C9 and at Cytochrome P450 2D6 was under 4.52 throughout. For the same compound, the Kp in data set [8] stood at 0.23. Moreover, the Papp A→B in the data set with P-gp [11] was 2.9 ×10⁻⁶ cm/s.
For `CC(C)(C)Cc1noc2cc(Nc3n[nH]c4nccnc34)ccc12`, the Cmax in [12] stood at 86.3 ng/mL; in [15], 62.8 ng/mL. Moreover, the fold induction in data set [13] worked out at 6.4. For the same compound, the “Cp(f)” value in data set [14] is recorded as 11.2 nM. For the same compound, in data set [16], the “Drug uptake(free)” value was found to be 5.8 nM. Also, the values for the area under the curve (AUC) at 96 h in data set [17] and in data set [18] were 624 ng·h/mL and 690 ng·h/mL, respectively.

Source of the values: ChEMBL document CHEMBL4308847, “Discovery, Structure-Activity Relationship, and Biological Characterization of a Novel Series of 6-((1 H-Pyrazolo[4,3- b]pyridin-3-yl)amino)-benzo[ d]isothiazole-3-carboxamides as Positive Allosteric Modulators of the Metabotropic Glutamate Receptor 4 (mGlu4)” (J Med Chem, 2018).
